Converted amounts (≈) assume the structure as drawn. The source made the active and inactive calls. No cut-off for these calls is given here.
Tests used:
[1] = system: Candida tropicalis; experiment: Antifungal activity against Candida tropicalis assessed as growth inhibition at 15.6 ug/mL by microplate reader analysis; type: functional; conditions: read-out: GI
[2] = system: Candida tropicalis; experiment: Antifungal activity against Candida tropicalis by microplate reader analysis; type: functional
[3] = system: Candida albicans; experiment: Antifungal activity against Candida albicans ATCC 10231 assessed as growth inhibition at 15.6 ug/mL after 24 hrs by microplate reader analysis; type: functional; conditions: ATCC 10231, 24 h, read-out: GI
Outline: (§1)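 96-well RPMI-1640 wells with compound at final 250–0.98 µg/mL (DMSO ≤1%). Inoculum 100 µL, 1–5 × 10³ CFU/mL, 200 µL final. Each well includes growth (DMSO, no compound) and sterility controls. % inhibition = 100 − (CTW−SCW)/(GCW−SCW) × 100, run in duplicate.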

[4] = system: Candida albicans; experiment: Antifungal activity against Candida albicans ATCC 10231 assessed as growth inhibition at 31.25 ug/mL after 24 hrs by microplate reader analysis; type: functional; conditions: ATCC 10231, 24 h, read-out: GI; outline: as §1
[5] = system: Cryptococcus neoformans; experiment: Antifungal activity against Cryptococcus neoformans ATCC 32264 assessed as growth inhibition at 125 ug/mL after 48 hrs by microplate reader analysis; type: functional; conditions: ATCC 32264, 48 h, read-out: GI
Outline: (§2)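 Microplate growth-inhibition assay in RPMI-1640, compound at final 250–0.98 µg/mL (DMSO ≤1%). Inoculum 1–5 × 10³ CFU/mL. Sterility and DMSO growth controls included. Percent inhibition is computed from blank-corrected OD relative to the growth control, tested in duplicate.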

[6] = system: Cryptococcus neoformans; experiment: Antifungal activity against Cryptococcus neoformans ATCC 32264 after 48 hrs by microplate reader analysis; type: functional; conditions: ATCC 32264, 48 h; outline: as §2
[7] = system: Nannizzia gypsea; experiment: Antifungal activity against Microsporum gypseum CCC 115 by NCCLS broth microdilution method; type: functional; conditions: read-out: MIC100
Outline: (§3)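 MIC by broth microdilution per NCCLS M27-A3/M38-A2 in RPMI-1640 buffered to pH 7.0 with MOPS. Twofold dilutions from 250–0.98 µg/mL, final DMSO ≤1%. Inoculum 1–5 × 10³ CFU/mL. Incubated in a moist dark chamber, 30 °C for Aspergillus and 28–30 °C for dermatophytes. Read visually when control growth allowed. Endpoint is the lowest concentration giving total inhibition of visible growth (MIC100).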

[8] = Acute toxicity in bony fish assessed as mortality at 1.6 ug/mL after 24 hrs; conditions: actinopterygii; read-out: Activity
[9] = system: Trichophyton mentagrophytes; experiment: Antifungal activity against Trichophyton mentagrophytes ATCC 9972 by NCCLS broth microdilution method; type: functional; conditions: read-out: MIC100; outline: as §3
[10] = system: Cryptococcus neoformans; experiment: Antifungal activity against Cryptococcus neoformans ATCC 32264 assessed as growth inhibition at 15.6 ug/mL after 48 hrs by microplate reader analysis; type: functional; conditions: ATCC 32264, 48 h, read-out: GI; outline: as §2
[11] = system: Candida tropicalis; experiment: Antifungal activity against Candida tropicalis assessed as growth inhibition at 125 ug/mL by microplate reader analysis; type: functional; conditions: read-out: GI
[12] = system: Candida albicans; experiment: Antifungal activity against Candida albicans ATCC 10231 after 24 hrs by microplate reader analysis; type: functional; conditions: ATCC 10231, 24 h; outline: as §1
[13] = system: Candida albicans; experiment: Antifungal activity against Candida albicans ATCC 10231 assessed as growth inhibition at 3.9 ug/mL after 24 hrs by microplate reader analysis; type: functional; conditions: ATCC 10231, 24 h, read-out: GI; outline: as §1
[14] = system: Candida albicans; experiment: Antifungal activity against Candida albicans ATCC 10231 after 48 hrs by NCCLS broth microdilution method; type: functional; conditions: ATCC 10231, 48 h, read-out: MIC100
Outline: (§4)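 Yeast MIC by NCCLS M27-A3 broth microdilution in RPMI-1640 buffered to pH 7.0 with MOPS. Twofold dilutions of 250–0.98 µg/mL, final DMSO ≤1%. Inoculum 1–5 × 10³ CFU/mL. Incubated at 30 °C in a moist dark chamber. Read visually at 48 h. MIC100 is the lowest concentration with no visible growth versus drug-free control.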

[15] = system: Candida albicans; experiment: Antifungal activity against Candida albicans ATCC 10231 assessed as growth inhibition at 62.5 ug/mL after 24 hrs by microplate reader analysis; type: functional; conditions: ATCC 10231, 24 h, read-out: GI; outline: as §1
[16] = system: Cryptococcus neoformans; experiment: Antifungal activity against Cryptococcus neoformans ATCC 32264 assessed as growth inhibition at 62.5 ug/mL after 48 hrs by microplate reader analysis; type: functional; conditions: ATCC 32264, 48 h, read-out: GI; outline: as §2
[17] = system: Trichophyton rubrum; experiment: Antifungal activity against Trichophyton rubrum CCC 110 by NCCLS broth microdilution method; type: functional; conditions: read-out: MIC100; outline: as §3
[18] = system: Cryptococcus neoformans; experiment: Antifungal activity against Cryptococcus neoformans ATCC 32264 assessed as growth inhibition at 31.25 ug/mL after 48 hrs by microplate reader analysis; type: functional; conditions: ATCC 32264, 48 h, read-out: GI; outline: as §2
[19] = system: Candida tropicalis; experiment: Antifungal activity against Candida tropicalis after 48 hrs by NCCLS broth microdilution method; type: functional; conditions: read-out: MIC100; outline: as §4
[20] = system: Trichophyton mentagrophytes; experiment: Fungicidal activity against Trichophyton mentagrophytes ATCC 9972 after 48 hrs by agar plate dilution method; type: functional; conditions: ATCC 9972, 48 h
Outline: (§5)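 MFC: after the microdilution MIC, material from each clear well was plated onto RPMI-1640 agar buffered with MOPS. Plates incubated at 30 °C and read after 48 h. MFC is the lowest concentration giving total inhibition of visible growth.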

[21] = system: Trichophyton rubrum; experiment: Fungicidal activity against Trichophyton rubrum CCC 110 after 48 hrs by agar plate dilution method; type: functional; conditions: CCC 110, 48 h
Outline: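 Samples from each clear well of the MIC broth microdilution tray were plated onto RPMI-1640 agar buffered with MOPS. That tray had compounds twofold diluted in RPMI (pH 7.0, MOPS) from 250–0.98 µg/mL with inoculum of 1–5 × 10³ CFU/mL, incubated at 28–30 °C for dermatophytes. Plates were incubated at 30 °C and read at 48 h. MFC was taken as the lowest concentration giving total inhibition of visible growth.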

[22] = Acute toxicity in bony fish assessed as mortality at 0.8 ug/mL after 48 hrs; conditions: actinopterygii; read-out: Activity
[23] = system: Cryptococcus neoformans; experiment: Antifungal activity against Cryptococcus neoformans ATCC 32264 after 48 hrs by NCCLS broth microdilution method; type: functional; conditions: ATCC 32264, 48 h, read-out: MIC100; outline: as §4
[24] = system: Candida tropicalis; experiment: Antifungal activity against Candida tropicalis assessed as growth inhibition at 62.5 ug/mL by microplate reader analysis; type: functional; conditions: read-out: GI
[25] = system: Aspergillus flavus; experiment: Antifungal activity against Aspergillus flavus ATCC 9170 at 0.98 to 250 ug/mL by NCCLS broth microdilution method; type: functional, organism-based; outline: as §3
[26] = system: Candida albicans; experiment: Fungicidal activity against Candida albicans ATCC 10231 after 48 hrs by agar plate dilution method; type: functional; conditions: ATCC 10231, 48 h; outline: as §5
[27] = system: Cryptococcus neoformans; experiment: Antifungal activity against Cryptococcus neoformans ATCC 32264 assessed as growth inhibition at 3.9 ug/mL after 48 hrs by microplate reader analysis; type: functional; conditions: ATCC 32264, 48 h, read-out: GI; outline: as §2
[28] = system: Cryptococcus neoformans; experiment: Antifungal activity against Cryptococcus neoformans ATCC 32264 assessed as growth inhibition at 7.8 ug/mL after 48 hrs by microplate reader analysis; type: functional; conditions: ATCC 32264, 48 h, read-out: GI; outline: as §2
[29] = Acute toxicity in bony fish assessed as mortality at 0.4 ug/mL after 96 hrs; conditions: actinopterygii; read-out: Activity
Outline: (§6)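 Guppy (Poecilia reticulata) acute static exposure: 10 fish per concentration in 2 L wide-mouthed jars holding the test solution. Compounds were added from […] to give the final concentrations. Dead fish were counted and removed every 24 h, with general condition noted; percentage mortality was scored at 96 h. Two experiments, each in triplicate.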

[30] = system: Nannizzia gypsea; experiment: Fungicidal activity against Microsporum gypseum CCC 115 after 48 hrs by agar plate dilution method; type: functional; conditions: CCC 115, 48 h; outline: as §5
[31] = Acute toxicity in bony fish assessed as mortality at 5 ug/mL after 96 hrs; conditions: actinopterygii, 96 h; outline: as §6
[32] = system: Cryptococcus neoformans; experiment: Fungicidal activity against Cryptococcus neoformans ATCC 32264 after 48 hrs by agar plate dilution method; type: functional; conditions: ATCC 32264, 48 h; outline: as §5
[33] = system: Candida tropicalis; experiment: Antifungal activity against Candida tropicalis assessed as growth inhibition at 250 ug/mL by microplate reader analysis; type: functional; conditions: read-out: GI
[34] = system: Candida tropicalis; experiment: Fungicidal activity against Candida tropicalis after 48 hrs by agar plate dilution method; type: functional; outline: as §5
[35] = system: Cryptococcus neoformans; experiment: Antifungal activity against Cryptococcus neoformans ATCC 32264 assessed as growth inhibition at 250 ug/mL after 48 hrs by microplate reader analysis; type: functional; conditions: ATCC 32264, 48 h, read-out: GI; outline: as §2
[36] = system: Candida tropicalis; experiment: Antifungal activity against Candida tropicalis assessed as growth inhibition at 31.25 ug/mL by microplate reader analysis; type: functional; conditions: read-out: GI
[37] = system: Candida tropicalis; experiment: Antifungal activity against Candida tropicalis assessed as growth inhibition at 7.8 ug/mL by microplate reader analysis; type: functional; conditions: read-out: GI
[38] = system: Aspergillus niger; experiment: Antifungal activity against Aspergillus niger ATCC 9029 at 0.98 to 250 ug/mL by NCCLS broth microdilution method; type: functional, organism-based; outline: as §3
[39] = system: Candida albicans; experiment: Antifungal activity against Candida albicans ATCC 10231 assessed as growth inhibition at 7.8 ug/mL after 24 hrs by microplate reader analysis; type: functional; conditions: ATCC 10231, 24 h, read-out: GI; outline: as §1
[40] = system: Candida albicans; experiment: Antifungal activity against Candida albicans ATCC 10231 assessed as growth inhibition at 250 ug/mL after 24 hrs by microplate reader analysis; type: functional; conditions: ATCC 10231, 24 h, read-out: GI; outline: as §1
[41] = system: Aspergillus fumigatus; experiment: Antifungal activity against Aspergillus fumigatus ATCC 26934 at 0.98 to 250 ug/mL by NCCLS broth microdilution method; type: functional, organism-based; outline: as §3
[42] = system: Candida tropicalis; experiment: Antifungal activity against Candida tropicalis assessed as growth inhibition at 3.9 ug/mL by microplate reader analysis; type: functional; conditions: read-out: GI
[43] = system: Candida albicans; experiment: Antifungal activity against Candida albicans ATCC 10231 assessed as growth inhibition at 125 ug/mL after 24 hrs by microplate reader analysis; type: functional; conditions: ATCC 10231, 24 h, read-out: GI; outline: as §1

Structure (SMILES): COc1nc(N)c(N=O)c(OCc2ccccc2)n1
- inhibition of growth at 15.6 µg/mL [1]: 96.7%
- MIC50 [2]: 7.8 µg/mL (≈ 30 µM)
- inhibition of growth at 15.6 µg/mL [3]: 99.6%
- inhibition of growth at 31.25 µg/mL [4]: 100%
- inhibition of growth at 125 µg/mL [5]: 100%
- MIC50 [6]: 3.9 µg/mL (≈ 15 µM)
- MIC [7]: 62.5 µg/mL (≈ 240 µM)
- mortality at 24 h, 1.6 ug/mL [8]: 100%
- MIC [9]: 125 µg/mL (≈ 480 µM)
- inhibition of growth at 15.6 µg/mL [10]: 80.2%
- inhibition of growth at 125 µg/mL [11]: 100%
- MIC50 [12]: 7.8 µg/mL (≈ 30 µM)
- inhibition of growth at 3.9 µg/mL [13]: 47.2%
- MIC [14]: 31.2 µg/mL (≈ 120 µM)
- inhibition of growth at 62.5 µg/mL [15]: 100%
- inhibition of growth at 62.5 µg/mL [16]: 100%
- MIC [17]: 125 µg/mL (≈ 480 µM)
- inhibition of growth at 31.25 µg/mL [18]: 88.1%
- MIC [19]: 31.2 µg/mL (≈ 120 µM)
- MFC [20]: 125 µg/mL (≈ 480 µM)
- MFC [21]: 125 µg/mL (≈ 480 µM)
- mortality at 48 h, 0.8 ug/mL [22]: 100%
- MIC [23]: 62.5 µg/mL (≈ 240 µM)
- inhibition of growth at 62.5 µg/mL [24]: 100%
- Activity [25]: inactive
- MFC [26]: 62.5 µg/mL (≈ 240 µM)
- inhibition of growth at 3.9 µg/mL [27]: 49.2%
- inhibition of growth at 7.8 µg/mL [28]: 78.1%
- mortality at 96 h, 0.4 ug/mL [29]: 0%
- MFC [30]: 62.5 µg/mL (≈ 240 µM)
- Activity [31]: Non-toxic
- MFC [32]: 125 µg/mL (≈ 480 µM)
- inhibition of growth at 250 µg/mL [33]: 100%
- MFC [34]: 62.5 µg/mL (≈ 240 µM)
- inhibition of growth at 250 µg/mL [35]: 100%
- inhibition of growth at 31.25 µg/mL [36]: 100%
- inhibition of growth at 7.8 µg/mL [37]: 56.7%
- Activity [38]: inactive
- inhibition of growth at 7.8 µg/mL [39]: 56.9%
- inhibition of growth at 250 µg/mL [40]: 100%
- Activity [41]: inactive
- inhibition of growth at 3.9 µg/mL [42]: 19.7%
- inhibition of growth at 125 µg/mL [43]: 100%
